Test results as given in PMC10963326 (Heliyon, 2024).

How the values were obtained:
thrombin exosite 1 = details: binding to exosite 1 ref 21; cited from earlier work
human thrombin = human thrombin (Homo sapiens, UniProt P00734); assay: Direct inhibition of human thrombin, chromogenic substrate; type: biochemical; details: highest concentration tested of 600 μM, data not shown
Procedure, shortened: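 Thrombin 6 nM final in 20 mM Tris-HCl pH 7.4, 100 mM NaCl, 2.5 mM CaCl2, 0.1% PEG8000, with or without 0.02% Tween80, at 25 or 37 °C. Test compound (DMSO vehicle) added, then either 10 min preincubation or none. Spectrozyme TH at 50 μM final; initial A405 rate. Residual activity was the ratio to the no-compound rate, fitted to a logistic equation for IC50, HS and ΔY.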

Compound	Kd (thrombin exosite 1) [µM]	inhibition of thrombin (human thrombin)
[5 F]-Hir-(54–65)-(SO3^−) [HirP]	0.028	–
CCCCCCCCCCCCOS(=O)(=O)[O-].[Na+] [sodium dodecyl sulfate]	–	did not inhibit
